Experimental data published in publication PMC8526403 (ACS chemical biology, 2021).
Entries after “also recorded” stand apart in the source; their conditions may differ.

Key:
[1] = target: T1, 3-OST-4 (Homo sapiens, UniProt Q9Y661); test: 3-OST-4 modification of oligosaccharide substrates, anion exchange HPLC analysis; format: biochemical; conditions: for sulfation by 3-OST-4 (in words): HPLC analysis of substrate with or without 3-OST-4 modification
T1 sequence (Q9Y661 163-456): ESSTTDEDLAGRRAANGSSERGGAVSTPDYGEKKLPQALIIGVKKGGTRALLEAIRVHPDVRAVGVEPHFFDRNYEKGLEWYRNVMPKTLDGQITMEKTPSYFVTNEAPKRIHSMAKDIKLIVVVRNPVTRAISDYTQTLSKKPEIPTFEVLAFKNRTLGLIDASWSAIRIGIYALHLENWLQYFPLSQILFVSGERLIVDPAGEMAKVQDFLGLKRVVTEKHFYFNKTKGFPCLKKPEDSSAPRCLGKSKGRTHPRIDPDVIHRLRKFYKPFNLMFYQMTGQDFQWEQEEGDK
Summary of the method: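 Recombinant human 3-OST-4 (E163–K456) was expressed in Sf9 insect cells and purified on heparin then Ni-Sepharose. Oligosaccharide substrates were incubated overnight at 37 °C with PAPS and 3-OST-4 (0.8 mg mL−1 stock) in 50 mM Tris, pH 7.2, with 2 mM CaCl2. For the 8-mer substrate C, 2 mM MnCl2 was also present. Conversion was followed by anion exchange HPLC.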

[2] = target: human FXa (Homo sapiens, UniProt P01008); test: Anti-FXa activity; format: biochemical; conditions: for anti-FXa IC50: with antithrombin, 0–5000 ng/mL; for fold increase of anti-FXa IC50 compared to HSoligo 9: ratio of IC50 values
Chain of human FXa (P01008 33-464): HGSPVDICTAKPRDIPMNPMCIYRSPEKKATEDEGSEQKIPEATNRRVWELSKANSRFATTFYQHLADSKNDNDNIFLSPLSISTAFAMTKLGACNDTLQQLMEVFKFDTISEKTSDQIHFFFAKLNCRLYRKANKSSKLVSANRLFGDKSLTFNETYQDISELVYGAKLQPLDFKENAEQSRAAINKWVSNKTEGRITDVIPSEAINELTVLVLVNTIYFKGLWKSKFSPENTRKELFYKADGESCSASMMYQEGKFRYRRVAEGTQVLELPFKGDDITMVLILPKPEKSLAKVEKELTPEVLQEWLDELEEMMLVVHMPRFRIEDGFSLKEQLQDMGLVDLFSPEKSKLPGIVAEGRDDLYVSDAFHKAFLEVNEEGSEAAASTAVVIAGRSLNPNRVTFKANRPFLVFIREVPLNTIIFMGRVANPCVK
Summary of the method: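 Human FXa at 50 U/mL in PBS. Test compound dissolved in PBS at 0–5000 ng/mL, preincubated with antithrombin (35 μg/mL) for 2 min at 37 °C. FXa added for 4 min at 37 °C, then diluted S-2765 (1 mg mL−1). A405 read continuously for 5 min. Maximum slope divided by control maximum slope gives % FXa activity.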

[3] = target: factor IIa (FIIa) (Homo sapiens, UniProt P01008); test: Anti-FIIa activity; format: biochemical
Chain of factor IIa (FIIa) (P01008 33-464): as above

[4] = target: T2, HMGB1 (Mus musculus, UniProt P63158); test: Binding of biotinylated oligosaccharides to HMGB1; conditions: biotinylated oligosaccharide, mouse liver lysate; for fold increase in binding to HMGB-1 compared to negative control NS6S 8-mer: Western band intensity
T2 sequence (P63158 1-215): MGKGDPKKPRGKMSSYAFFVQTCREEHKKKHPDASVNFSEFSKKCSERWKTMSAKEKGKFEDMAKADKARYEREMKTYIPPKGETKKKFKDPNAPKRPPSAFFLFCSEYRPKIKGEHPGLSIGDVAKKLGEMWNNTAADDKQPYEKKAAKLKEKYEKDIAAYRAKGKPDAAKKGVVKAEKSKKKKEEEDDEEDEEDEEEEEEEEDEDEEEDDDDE
Summary of the method: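 Biotinylated oligosaccharides (~20 nmol) were mixed with fresh mouse liver lysate containing HMGB1 in 20 mM HEPES, pH 7.2, 100 mM NaCl, 1% BSA. Incubation was overnight at 4 °C. Complexes were captured on streptavidin agarose and washed 5× in 20 mM HEPES/250 mM NaCl, pH 7.2. They were eluted in LDS buffer and blotted with rabbit monoclonal anti-HMGB1 plus HRP secondary. Bands were quantified densitometrically.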

[5] = target: T1, 3-OST-4; test: Reactivity of 12-mers and HS to 3-OST-4 modification; format: biochemical; conditions: 12-mer substrates compared to HS polysaccharide
Summary of the method: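 Each 12-mer (10 μg) was incubated with 3-OST-4 (5 μL of 0.8 mg mL−1 stock) in 100 μL of 50 mM Tris-HCl, pH 7.5. The reaction contained [35S]PAPS (5 μM, 1.2 × 10^5 cpm) and ran 1 h at 37 °C. Product was recovered on DEAE and 35S counted as cpm. A no-substrate reaction served as background.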

[6] = test system: acetaminophen overdosed mice; conditions: acetaminophen overdose model; cited from earlier work
[7] = target: tau protein (Homo sapiens, UniProt P10636); test: Binding of biotinylated oligosaccharides to Cy5-labeled tau; conditions: biotinylated oligosaccharide
Chain of tau protein (P10636 1-441 isoform P10636-8): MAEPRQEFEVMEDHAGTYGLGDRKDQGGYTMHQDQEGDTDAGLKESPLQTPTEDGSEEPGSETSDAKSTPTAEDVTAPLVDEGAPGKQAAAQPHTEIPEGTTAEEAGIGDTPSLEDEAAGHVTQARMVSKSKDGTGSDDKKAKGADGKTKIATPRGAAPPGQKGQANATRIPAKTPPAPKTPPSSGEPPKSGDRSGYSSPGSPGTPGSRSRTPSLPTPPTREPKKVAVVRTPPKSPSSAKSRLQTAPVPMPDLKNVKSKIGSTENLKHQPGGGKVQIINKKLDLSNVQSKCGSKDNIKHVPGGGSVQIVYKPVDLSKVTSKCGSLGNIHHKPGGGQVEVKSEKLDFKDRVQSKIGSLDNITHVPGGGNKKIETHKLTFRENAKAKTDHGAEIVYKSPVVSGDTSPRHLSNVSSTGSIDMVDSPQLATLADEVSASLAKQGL
Summary of the method: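 Biotinylated oligosaccharides (~10 nmol) were incubated overnight at 4 °C with Cy5-labeled tau (5 μg) in 20 mM HEPES, pH 7.2, 100 mM NaCl, 1% BSA. Complexes were captured on streptavidin agarose and washed 3× in HEPES/250 mM NaCl, then 2× in PBS. Tau was released with heparin lyases II (14 μg) and III (20 μg) over 4 h at RT. Released tau was resolved on 4–12% Bis-Tris gels, read by fluorescence scanning and quantified.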

[8] = test system: acetaminophen overdosed mice; test: Hepatoprotection in acetaminophen overdosed mice; format: in vivo, mouse

Row | Substance | anti-FXa IC50 [2] | anti-IIa IC50 [3] | reactivity toward 3-OST-4 modification (in words) [5] | also measured
1 | GlcNS-GlcA-GlcNS-IdoA2S-GlcNS-IdoA2S-GlcNS-GlcA-pNP [8-mer substrate C] |  |  |  | substrate converted to 3-O-sulfated product after 3-OST-4 modification ([1]; HPLC, conversion to HSoligo 1): about 71%
2 | GlcNS6S-GlcA-GlcNS6S-GlcA2S-GlcNS3S6S-GlcA2S-pNP [HSoligo 5] | 0.1544 µg/mL | no inhibition |  | 
3 | GlcNS6S-GlcA-GlcNS6S-GlcA2S-GlcNS3S6S-GlcA-pNP [HSoligo 4] | 0.3114 µg/mL | no inhibition |  | fold increase of anti-FXa IC50 compared to HSoligo 9 [2]: 6.9 fold; fold increase in binding to HMGB-1 compared to negative control NS6S 8-mer [4]: 6 fold
4 | GlcNS-GlcA-GlcNS-GlcA2S-GlcNS-GlcA-pNP [6-mer substrate D] |  |  |  | sulfation by 3-OST-4 (in words) [1]: nearly quantitatively converted
5 | GlcNS6S-(GlcA-GlcNS6S)5-GlcA-pNP [12-mer NS6S] |  |  | not substrates | 
6 | GlcNS6S-GlcA-GlcNS3S6S-IdoA2S-GlcNS6S-IdoA2S-GlcNS6S-IdoA2S-GlcNS6S-IdoA2S-GlcNS6S-IdoA2S-GlcNS6S-IdoA2S-GlcNS6S-IdoA2S-GlcNS6S-GlcA-Biotin [18-mer AXa] |  |  |  | hepatoprotection effect [6]: does not display the hepatoprotection effect
7 | GlcNS6S-GlcA-(GlcNS6S-IdoA2S)4-GlcNS6S-GlcA-pNP [12-mer NS2S6S] |  |  | not substrates | 
8 | GlcNS-GlcA-GlcNS-GlcA-GlcNS-IdoA2S-GlcNS-GlcA-pNP [8-mer substrate B] |  |  |  | sulfation by 3-OST-4 (in words) [1]: failed to sulfate
9 | GlcNS-GlcA-GlcNS-GlcA2S-GlcNS-GlcA2S-pNP [6-mer substrate E] |  |  |  | sulfation by 3-OST-4 (in words) [1]: highly reactive
10 | GlcNS6S-GlcA-GlcNS6S-GlcA2S-GlcNS3S6S-IdoA2S-GlcNS-GlcA-pNP [HSoligo 9] | 0.0225 µg/mL | no inhibition |  | 
11 | GlcNS6S-GlcA-GlcNS6S-GlcA2S-GlcNS3S6S-GlcA2S-GlcNS3S6S-GlcA2S-pNP [HSoligo 7] | 0.0795 µg/mL | lacks anti-FIIa activity; also recorded: no inhibition |  | binding to tau, fold higher than 8-mer NS6S [7]: 2 fold; binding to tau, fold higher than HSoligo 4 [7]: 4 fold; level of binding to tau relative to 18-mer AXa (in words) [7]: comparable to 18-mer AXa; fold increase of anti-FXa IC50 compared to HSoligo 9 [2]: 3.5 fold; hepatoprotection: plasma level of alanine aminotransferase (ALT) [8]: did not find a decrease; extent of binding to HMGB1 relative to positive control 18-mer AXa (in words) [4]: comparable to that of 18-mer AXa; fold increase in binding to HMGB-1 compared to negative control NS6S 8-mer [4]: 15 fold

Further lines, with some results ahead:

Row | anti-FXa IC50 [2] | anti-IIa IC50 [3] | reactivity toward 3-OST-4 modification (in words) [5] | Substance | also measured
12 |  |  | not substrates | GlcNAc-(GlcA-GlcNAc)5-GlcA-pNP [12-mer NAc] | 
13 |  |  | preferably sulfates | GlcNS-GlcA-(GlcNS-IdoA2S)4-GlcNSGlcA-pNP [12-mer NS2S] | 
14 |  |  | Lower reactivity | GlcNS-(GlcA-GlcNS)5-GlcA-pNP [12-mer NS] | 
15 | no inhibition | no inhibition |  | GlcNS-GlcA-GlcNS-GlcA2S-GlcNS3S-IdoA2S-GlcNS-GlcA-pNP [HSoligo 8] | 
